Measurements taken from ChEMBL document CHEMBL4814064, “Azetidinimines as a novel series of non-covalent broad-spectrum inhibitors of β-lactamases with submicromolar activities against carbapenemases KPC-2 (class A), NDM-1 (class B) and OXA-48 (class D)” (Eur J Med Chem, 2021).

Key:
[1] = Inhibition of NDM-1 (unknown origin) expressed in Escherichia coli BL21 (DE3) incubated for 3 mins by spectrophotometric analysis; design: species or system Bacteria
How it was run: (§1)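 NDM-1 (1 nM, His-tagged, expressed in E. coli BL21(DE3) with 1 mM IPTG for 3 h at 37 °C, purified, kept with 50 µM ZnSO4). Run in 100 mM phosphate pH 7 with 50 µM ZnSO4, 3 min enzyme–inhibitor preincubation, then 100 µM imipenem. Initial rates at 297 nm over 600 s, 25 °C. Triplicate seven-point IC50 converted to Ki (Cheng–Prusoff); percent inhibition at 10 µM.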

[2] = test system: Bacteria; assay: Inhibition of NDM-1 (unknown origin) expressed in Escherichia coli BL21 (DE3) at 10 uM incubated for 3 mins by spectrophotometric analysis relative to control; how it was run: as §1
[3] = test system: Bacteria; assay: Inhibition of OXA-48 (unknown origin) expressed in Escherichia coli BL21 (DE3) at 10 uM incubated for 3 mins by spectrophotometric analysis relative to control
How it was run: (§2)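 OXA-48 at 5.8 nM (His-tagged, expressed in BL21(DE3), purified in K2SO4 buffers) in 100 mM phosphate pH 7 plus 50 mM NaHCO3. Inhibitor preincubated 3 min; substrate 100 µM imipenem; initial velocities at 297 nm, 600 s, 25 °C. Seven inhibitor concentrations in triplicate give IC50, converted to Ki by Cheng–Prusoff; percent inhibition at 10 µM.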

[4] = molecular target: Class A carbapenemase KPC-2 (Escherichia coli, UniProt A8DS27); assay: Inhibition of KPC-2 (unknown origin) expressed in Escherichia coli BL21 (DE3) incubated for 3 mins by spectrophotometric analysis
How it was run: (§3)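 Preincubated 3 min with inhibitor in 100 mM phosphate pH 7. Imipenem 100 µM; hydrolysis followed at 297 nm for 600 s at 25 °C. IC50 from seven concentrations in triplicate; Ki by Cheng–Prusoff. Percent inhibition read at 10 µM.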

[5] = molecular target: Class A carbapenemase KPC-2 (Escherichia coli) (UniProt A8DS27); assay: Inhibition of KPC-2 (unknown origin) expressed in Escherichia coli BL21 (DE3) at 10 uM incubated for 3 mins by spectrophotometric analysis relative to control; how it was run: as §3
[6] = Inhibition of OXA-48 (unknown origin) expressed in Escherichia coli BL21 (DE3) incubated for 3 mins by spectrophotometric analysis; design: species or system Bacteria; how it was run: as §2

COc1ccc(N2/C(=N/c3ccccc3)C[C@@H]2c2ccccc2)cc1
IC50 [1]: < 5000 nM
inhibition [2]: 95%

COc1ccc(N2/C(=N/c3ccccc3)C[C@H]2c2ccccc2)cc1
IC50 [1]: < 5000 nM
inhibition [2]: 95%

COc1ccc(N2/C(=N/c3ccc(Cl)cc3)CC2c2ccc(Cl)cc2)cc1 (racemic)
Ki ([1]; read-out: Ki): 240 nM
inhibition [2]: > 50%
inhibition [3]: 27%
Ki ([4]; read-out: Ki): 1930 nM
inhibition [5]: > 50%

OCc1ccc(N2/C(=N/c3ccc(I)cc3)CC2c2ccc(Cl)cc2Cl)cc1 (racemic)
Ki ([1]; read-out: Ki): 1300 nM
Ki [6]: Not Active
inhibition [2]: > 50%
Ki ([4]; read-out: Ki): 3890 nM
inhibition [5]: > 50%

COc1cccc(N2/C(=N/c3ccccc3)CC2c2ccccc2)c1 (racemic)
Ki ([1]; read-out: Ki): 650 nM
inhibition [2]: > 50%
inhibition [3]: 28%
Ki ([4]; read-out: Ki): 3600 nM
inhibition [5]: > 50%

Ic1ccc(N2/C(=N/c3ccccc3)CC2c2ccccc2)cc1 (racemic)
Ki ([1]; read-out: Ki): 1900 nM
inhibition [2]: > 50%

c1ccc(/N=C2\CC(c3ccccc3)N2c2ccc3c(c2)OCCO3)cc1 (racemic)
Ki ([1]; read-out: Ki): 730 nM
inhibition [2]: > 50%
inhibition [3]: 37%
Ki ([4]; read-out: Ki): 3600 nM
inhibition [5]: > 50%

c1ccc(/N=C2\CC(c3ccccc3)N2c2ccc3c(c2)OCO3)cc1 (racemic)
Ki ([1]; read-out: Ki): 2390 nM
Ki [6]: Not Active
inhibition [2]: > 50%
Ki [4]: Not Active

COc1ccc(/N=C2\CC(c3ccc(Cl)cc3)N2c2ccc(OC)cc2)cc1 (racemic)
Ki ([1]; read-out: Ki): 860 nM
inhibition [2]: > 50%
inhibition [3]: 31%
Ki [4]: Not Active

COc1cc(N2/C(=N/c3ccccc3)CC2c2ccccc2)cc(OC)c1OC (racemic)
Ki [1]: Not Active
Ki [6]: Not Active
Ki [4]: Not Active

O=C(O)c1ccc(N2/C(=N/c3ccc(I)cc3)CC2c2ccc(Cl)cc2Cl)cc1 (racemic)
Ki ([1]; read-out: Ki): 35 nM
Ki [6]: Not Active
inhibition [2]: > 50%
Ki ([4]; read-out: Ki): 4150 nM
inhibition [5]: > 50%

COc1ccc(N2/C(=N/c3ccc(C(F)(F)F)cc3)CC2c2ccc(Cl)cc2Cl)cc1 (racemic)
Ki ([1]; read-out: Ki): 370 nM
Ki ([6]; read-out: Ki): 640 nM
inhibition [2]: > 50%
inhibition [3]: > 50%
Ki ([4]; read-out: Ki): 6040 nM
inhibition [5]: > 50%

COc1ccc(N2/C(=N/c3ccccc3)CC2c2ccc(F)cc2)cc1 (racemic)
Ki [1]: Not Active
Ki [4]: Not Active

Oc1ccc(N2/C(=N/c3ccccc3)CC2c2ccccc2)cc1 (racemic)
Ki ([1]; read-out: Ki): 360 nM
inhibition [2]: > 50%
inhibition [3]: 26%
inhibition [5]: 45%

CCOc1ccc(N2/C(=N/c3ccc(OC)cc3)CC2c2ccc3ccccc3c2)cc1 (racemic)
Ki ([1]; read-out: Ki): 270 nM
Ki ([6]; read-out: Ki): 840 nM
inhibition [2]: > 50%
inhibition [3]: > 50%
Ki ([4]; read-out: Ki): 1810 nM
inhibition [5]: > 50%

CCOc1ccc(N2/C(=N/c3ccc(I)cc3)CC2c2ccc3ccccc3c2)cc1 (racemic)
Ki ([1]; read-out: Ki): 250 nM
Ki ([6]; read-out: Ki): 700 nM
inhibition [2]: > 50%
inhibition [3]: > 50%
Ki ([4]; read-out: Ki): 1840 nM
inhibition [5]: > 50%

COc1ccc(N2/C(=N/c3ccc(Br)cc3)CC2c2ccc(Cl)cc2)cc1 (racemic)
Ki ([1]; read-out: Ki): 300 nM
Ki ([6]; read-out: Ki): 840 nM
inhibition [2]: > 50%
inhibition [3]: > 50%
Ki ([4]; read-out: Ki): 1550 nM
inhibition [5]: > 50%

COc1ccc(N2/C(=N/c3ccccc3)CC2c2ccccc2)cc1 (racemic)
Ki ([1]; read-out: Ki): 1000 nM
Ki [6]: Not Active
inhibition [2]: 90%
Ki ([4]; read-out: Ki): 3600 nM
inhibition [5]: > 50%

COc1ccc(N2/C(=N/c3ccc(I)cc3)CC2c2cc(Cl)cc(Cl)c2)cc1 (racemic)
Ki ([1]; read-out: Ki): 2040 nM
Ki ([6]; read-out: Ki): 530 nM
inhibition [2]: > 50%
inhibition [3]: > 50%
inhibition [5]: 42%

CSc1ccc(N2/C(=N/c3ccccc3)CC2c2ccccc2)cc1 (racemic)
Ki ([1]; read-out: Ki): < 500 nM
Ki [6]: Not Active
inhibition [2]: > 50%
inhibition [5]: 50%

CCOc1ccc(N2/C(=N/c3ccc(Cl)cc3)CC2c2ccc3ccccc3c2)cc1 (racemic)
Ki ([1]; read-out: Ki): 270 nM
inhibition [2]: > 50%
inhibition [3]: 30%
Ki ([4]; read-out: Ki): 1960 nM
inhibition [5]: > 50%

COc1ccc(N2/C(=N/c3ccccc3)CC2c2ccc3ccccc3c2)cc1 (racemic)
Ki ([1]; read-out: Ki): 1000 nM
Ki ([6]; read-out: Ki): 1300 nM
inhibition [2]: > 50%
inhibition [3]: > 50%
Ki ([4]; read-out: Ki): 2200 nM
inhibition [5]: > 50%

CCOc1ccc(N2/C(=N/c3ccccc3)CC2c2ccccc2)cc1 (racemic)
Ki ([1]; read-out: Ki): 1000 nM
inhibition [2]: > 50%
inhibition [3]: 45%
Ki ([4]; read-out: Ki): 1400 nM
inhibition [5]: > 50%

CCOc1ccc(N2/C(=N/c3ccccc3)CC2c2ccc3ccccc3c2)cc1 (racemic)
Ki ([1]; read-out: Ki): 2400 nM
inhibition [2]: > 50%

c1ccc(/N=C2\CC(c3ccccc3)N2c2ccccc2)cc1 (racemic)
Ki ([1]; read-out: Ki): 4620 nM
Ki ([6]; read-out: Ki): 800 nM
inhibition [2]: > 50%
inhibition [3]: > 50%
Ki ([4]; read-out: Ki): 2410 nM
inhibition [5]: > 50%

COc1ccc(N2/C(=N/c3ccc(C(F)(F)F)cc3)CC2c2ccc(Cl)cc2)cc1 (racemic)
Ki ([1]; read-out: Ki): 320 nM
inhibition [2]: > 50%
inhibition [3]: 32%
Ki ([4]; read-out: Ki): 2360 nM
inhibition [5]: > 50%

COc1ccc(N2/C(=N/c3ccc(I)cc3)CC2c2ccc3ccccc3c2)cc1 (racemic)
Ki ([1]; read-out: Ki): 230 nM
Ki ([6]; read-out: Ki): 850 nM
inhibition [2]: > 50%
inhibition [3]: > 50%
Ki ([4]; read-out: Ki): 1580 nM
inhibition [5]: > 50%

c1ccc(COc2ccc(N3/C(=N/c4ccccc4)CC3c3ccccc3)cc2)cc1 (racemic)
Ki ([1]; read-out: Ki): 200 nM
inhibition [2]: > 50%
inhibition [3]: 31%
Ki ([4]; read-out: Ki): 1150 nM
inhibition [5]: > 50%

COc1ccc(C2C/C(=N\c3ccccc3)N2c2ccc(OC)cc2)cc1 (racemic)
Ki ([1]; read-out: Ki): 2400 nM
Ki [6]: Not Active
inhibition [2]: > 50%
Ki [4]: Not Active

COc1ccc(N2/C(=N/c3ccccc3)CC2c2cc(Cl)cc(Cl)c2)cc1 (racemic)
Ki ([1]; read-out: Ki): 1000 nM
inhibition [2]: > 50%
inhibition [3]: 20%
Ki ([4]; read-out: Ki): 1400 nM
inhibition [5]: > 50%

COc1ccc(N2/C(=N/c3ccccc3)CC2c2cccnc2)cc1 (racemic)
Ki [1]: Not Active
Ki [6]: Not Active
Ki [4]: Not Active

COc1ccc(N2/C(=N/c3ccc(Br)cc3)CC2c2ccc(Cl)cc2Cl)cc1 (racemic)
Ki ([1]; read-out: Ki): 580 nM
inhibition [2]: > 50%
inhibition [3]: 46%
inhibition [5]: 30%

COc1ccc(N2/C(=N/c3ccc(I)cc3)CC2c2ccc(I)cc2)cc1 (racemic)
Ki ([1]; read-out: Ki): 370 nM
Ki ([6]; read-out: Ki): 510 nM
inhibition [2]: > 50%
inhibition [3]: > 50%
Ki ([4]; read-out: Ki): 5660 nM
inhibition [5]: > 50%

COc1ccc(N2/C(=N/c3ccc(I)cc3)CC2c2ccc(F)cc2)cc1 (racemic)
Ki ([1]; read-out: Ki): 500 nM
Ki ([6]; read-out: Ki): 450 nM
inhibition [2]: > 50%
inhibition [3]: > 50%
Ki ([4]; read-out: Ki): 6490 nM
inhibition [5]: > 50%

COc1ccc(N2/C(=N/c3ccc(Br)cc3)CC2c2ccc3ccccc3c2)cc1 (racemic)
Ki ([1]; read-out: Ki): 520 nM
Ki ([6]; read-out: Ki): 390 nM
inhibition [2]: > 50%
inhibition [3]: > 50%
Ki ([4]; read-out: Ki): 5230 nM
inhibition [5]: > 50%

COc1ccc(N2/C(=N/c3ccccc3)CC2c2ccccc2)cc1OC (racemic)
Ki ([1]; read-out: Ki): 2400 nM
Ki [6]: Not Active
inhibition [2]: > 50%
Ki [4]: Not Active

COc1ccc(N2/C(=N/c3ccccc3)CC2c2ccc(Cl)cc2)cc1 (racemic)
Ki ([1]; read-out: Ki): 1000 nM
Ki [6]: Not Active
inhibition [2]: > 50%
Ki [4]: Not Active

COc1ccc(N2/C(=N/c3ccc(I)cc3)CC2c2ccc(Cl)cc2)cc1 (racemic)
Ki ([1]; read-out: Ki): 330 nM
Ki ([6]; read-out: Ki): 830 nM
inhibition [2]: > 50%
inhibition [3]: > 50%
Ki ([4]; read-out: Ki): 1770 nM
inhibition [5]: > 50%

COc1ccc(N2/C(=N/c3ccc(Cl)cc3)CC2c2ccc3ccccc3c2)cc1 (racemic)
Ki ([1]; read-out: Ki): 730 nM
inhibition [2]: > 50%
inhibition [3]: 18%
Ki ([4]; read-out: Ki): 3940 nM
inhibition [5]: > 50%

COc1ccc(N2/C(=N/c3ccccc3)CC2c2ccc(I)cc2)cc1 (racemic)
Ki ([1]; read-out: Ki): 490 nM
inhibition [2]: > 50%
inhibition [3]: 33%
Ki ([4]; read-out: Ki): 730 nM
inhibition [5]: > 50%
